SENP8 block-1 – SENP8 (human) protease inhibition | Q96LD8 | recombinant SENP8, Nedd8 substrate fluorescence | inhibition, % at 20 µM | actives 0.64% (n = 360,000); in the data active means inhibition mostly above about 40%, no sharp cut-off; inactive means mostly below about 27%
Target sequence (Q96LD8 whole entry, looked up): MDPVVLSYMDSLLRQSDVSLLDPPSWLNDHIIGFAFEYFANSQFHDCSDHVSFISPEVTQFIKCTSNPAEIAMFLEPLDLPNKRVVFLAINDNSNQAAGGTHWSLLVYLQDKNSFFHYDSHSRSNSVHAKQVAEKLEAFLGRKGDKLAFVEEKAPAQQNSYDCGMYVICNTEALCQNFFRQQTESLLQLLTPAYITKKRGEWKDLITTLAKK
SENP1 FRET inh – SENP1 (human) catalytic domain inhibition. recombinant SENP1 catalytic domain, CyPet-SUMO1-YPet FRET cleavage. AID 624204. actives 0.21% (n = 360,000). inhibition, % at 10 µM;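 active means inhibition at least 30% at 10 µM, raw YFP signal under a set limit, fluorescence ratio 0.5 to 1.5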;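 further: 0% = enzyme with DMSO and 100% = no enzyme wells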
Target sequence (Q9P0U3 419-644 limits assumed): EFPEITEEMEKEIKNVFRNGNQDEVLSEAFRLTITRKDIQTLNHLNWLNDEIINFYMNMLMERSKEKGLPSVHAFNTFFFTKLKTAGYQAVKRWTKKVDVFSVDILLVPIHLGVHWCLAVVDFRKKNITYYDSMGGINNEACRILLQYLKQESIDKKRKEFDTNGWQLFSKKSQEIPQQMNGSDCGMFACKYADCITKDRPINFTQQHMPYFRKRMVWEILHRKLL
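material = recombinant human SENP1 catalytic domain, His6-tagged | quantity = 20 pM enzyme | reagent = 25 nM SUMO1 FRET substrate | compound dosing = 10 µM single point, 0.5% DMSO | timing = 50 min enzyme reaction, room temperature, light-protected | detection = FRET, CFP and YFP emission | control set = no-enzyme low, enzyme-DMSO high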
SENP6 inh – SENP6 protease inhibition. inhibition, % at 10 µM. AID 2599. Recombinant SENP6 catalytic domain, aminoluciferin luminescence. Q9GZR1. actives 1.8% (n = 330,000);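 active means inhibition above about 50% at the single tested dose, limit read from the data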;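 further: plate controls were DMSO wells with enzyme for no effect and DMSO wells lacking enzyme for full effect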
SENP8 block-2 – SENP8 protease inhibition; Q96LD8; purified SENP8, Z-RLRGG-aminoluciferin cleavage, luminescence; inhibition, % at 10 µM; actives 1.2% (n = 330,000); AID 2540; in the data active means inhibition above about 50%
SENP7 block – inhibitors of human SENP7 protease; Q9BQF6; recombinant SENP7, Z-RLRGG-aminoluciferin luminescence, 40 min; inhibition, % at 5 µM; actives 1.5% (n = 330,000);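 active means inhibition above about 50% at the single test dose, limit read from the data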;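 further: plate controls were DMSO with enzyme for no effect and no enzyme buffer wells for full effect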
Platelet DG rel – platelet dense granule release activity. AID 1663. inhibition, %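 (compounds screened at 7.5 µM in platelet-rich plasma)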. actives 0.22% (n = 300,000). human platelet-rich plasma, SFLLRN dense granule ATP release, luminescence;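 active means mean replicate score, as percent of positive control, at or above 50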
SENP1 conf – SENP1 (human) inhibition, single concentration confirmation; shares compounds with SENP1 FRET inh; AID 651678; recombinant SENP1, CyPet-SUMO1-YPet FRET cleavage; inhibition, % at 10 µM; actives 34% (n = 520); in the data active means inhibition mostly above about 35%, no sharp cut-off; inactive means mostly below about 32%;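 further: 0% = enzyme with DMSO and 100% = no enzyme control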
SENP1 kinetic – confirmation of human SENP1 SUMO protease inhibitors, kinetic; shares compounds with SENP1 FRET inh; recombinant SENP1, CyPet-SUMO1-YPet FRET kinetic cleavage; inhibition, % at 10 µM; actives 26% (n = 520); AID 651690; in the data active means inhibition mostly above about 32%, no sharp cut-off; inactive means mostly below about 29%;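 further: 0% = DMSO with enzyme and 100% = no enzyme substrate only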
Active calls of the source: *; i = inactive; . = no result shown. A selection: hits, their analogues and other compounds. The true share with any hit is near 2.6%.

SMILES	SENP8 block-1	SENP1 FRET inh	SENP6 inh	SENP8 block-2	SENP7 block	Platelet DG rel	SENP1 conf	SENP1 kinetic
CN(C)c1ccc(/C=N/NC(=O)C(=O)/C=C2\NC3(CCCC3)Cc3ccccc32)cc1	16	53*	-27	-11	-7	-8	37*	28
CCNC(=S)NNC(=S)NCc1ccccc1	5	2	-7	-3	5	21	.	.
N#Cc1ccc(-c2nc3ccc(Br)cn3c2Cc2ccccc2C(F)(F)F)cc1	-49	45*	.	.	.	.	44*	36*
CC(=O)Nc1cc(-c2ccc(N3CCN(C)CC3)cc2)cn2c(-c3ccccc3)cnc12	-350	48*	.	.	.	.	39*	28
CSc1ccc(/C=N/NC(=O)c2ccccc2Cl)cc1	-53	1	-40	-11	6	1	.	.
O=C(Nc1ccc(C(=O)NCc2ccccc2)cc1)C1=CSCCO1	-4	-1	-5	-7	-1	2	.	.
Oc1ccc(C=NN=C2c3ccccc3-c3ccccc32)c(O)c1	32	71*	.	.	.	.	78*	51*
CC(NC(=O)CNC(=S)N(Cc1cccs1)C1CCCC1)c1ccccc1 (stereo not given)	2	2	7	-3	-2	-2	.	.
Cc1[nH]c(=S)c(C#N)c(-c2ccccc2)c1C(=O)Nc1ccccc1	-4	55*	-18	-7	-2	10	-2	-9
CC(=O)c1cccc(NC(=O)COC(=O)C2=COCCO2)c1	20	0	-8	1	-6	-4	.	.
CN(CC1COc2ccccc2O1)C(=O)Cn1cc(C(F)(F)F)ccc1=O (stereo not given)	20	1	-13	-4	4	.	.	.
N#CCSc1ccccc1NC(=O)COc1ccc(-c2nnco2)cc1	-15	34*	-1	-4	8	.	3	10
C[C@@H]1O[C@@H](OC[C@H]2O[C@@H](Oc3cc(O)c4c(=O)cc(-c5ccc(O)c(O)c5)oc4c3)[C@H](O)[C@@H](O)[C@@H]2O)[C@H](O)[C@H](O)[C@H]1O	29	43*	-5	7	5	.	57*	42*
Nc1nc(N=Nc2ccc(O)cc2)cc(=O)[nH]1	38	72*	.	.	.	.	65*	44*
COc1ccc2nc(NNC(=O)c3cc(=O)c4ccccc4o3)sc2c1	-47	30	47	22	-2	3	.	.
CCn1c2ccccc2c2cc(NC(=O)C(C)OC(=O)c3ccc(NC(=O)CC#N)cc3)ccc21 (stereo not given)	-21	-2	-11	-18	-10	.	.	.
O=C(Cc1n[nH]c(=O)c2ccccc12)OCC(=O)c1ccc(F)c(F)c1	8	3	-10	-2	-11	6	.	.
Cc1c(C=NNC(=O)c2ccc(Br)cc2)c2ccccn2c1C(=O)c1ccncc1	24	50*	2	-2	-35	.	30	18
CN(c1ccccc1)S(=O)(=O)c1cccc(NC(=O)Cc2n[nH]c(=O)c3ccccc23)c1	16	-1	-25	-12	-6	.	.	.
O=C(NC1CCCCC1)C(C1CC1)N1CCc2ccccc2C1 (stereo not given)	30	0	.	.	.	.	.	.
N#C/C(C(N)=O)=C1/SC(Cc2ccc(F)cc2)C(=O)N1c1ccccc1 (stereo not given)	24	70*	-16	-11	-7	-4	-4	2
N#CCSc1ccccc1NC(=O)COC(=O)Cc1c[nH]c2ccccc12	-16	43*	-3	-5	2	.	3	6
CCOC(=O)NC(=O)CSc1nc(C)cc(C(F)(F)F)c1C#N	-3	39*	-10	-2	-7	-2	9	13
CCOc1cc([N+](=O)[O-])cc2c1C(=O)Nc1ccccc1O2	16	54*	-13	-9	-2	-2	26	17
Cc1cn2c(=O)c(C(=O)N3CCN(c4ccccc4Cl)CC3)cnc2s1	-25	2	-8	-12	-22	2	.	.
SMILES	SENP8 block-1	SENP1 FRET inh	SENP6 inh	SENP8 block-2	SENP7 block	Platelet DG rel	SENP1 conf	SENP1 kinetic
COc1ccccc1Cc1c(-c2cccc(Cl)c2)nc2ccc(Br)cn12	-37	37*	.	.	.	.	-9	-2
CC(C)C[C@H]1CNC(=S)N1C[C@H]1CCCN1C[C@H](Cc1ccc(O)cc1)N1C[C@H](Cc2ccc(O)cc2)N(CC2CCCCCC2)C1=S	9	3	.	.	.	.	.	.
COC(=O)C1=C(C(=O)OC)[C@@H]2Nc3ccccc3[C@@]23C[C@@H](C(=O)OC)N(C(=O)COCc2ccccc2)C3=N1	14	2	-17	-15	4	3	.	.
O=[N+]([O-])c1cc([N+](=O)[O-])c2cc3ccccc3nc2c1	28	2	-1	7	7	3	.	.
Cc1snc(S(=O)(=O)/C(C#N)=N/Nc2ccc(C(F)(F)F)cc2)c1C#N	22	1	0	-1	1	-1	.	.
CSc1ncc(CNc2cc([N+](=O)[O-])ccc2C)c(N)n1	23	37*	-12	-10	14	-1	3	9
O=C(Nc1ccccn1)c1ccc(C(=O)Nc2ccccn2)cc1	8	-1	13	-10	4	11	.	.
COc1cc(-c2cnc3c(NC(C)=O)cc(-c4ccc(N5CCN(C)CC5)cc4)cn23)cc(OC)c1OC	i	34*	.	.	.	.	12	-1
COC(=O)[C@@]12CCCN1[C@H](c1ccc(-c3ccc4c(c3)OCO4)cc1)[C@H]1C(=O)N(C)C(=O)[C@H]12	2	-3	11	-5	1	.	.	.
O=C(CN1CCN(Cc2ccccc2)CC1)N/N=C/c1ccccc1F	15	-1	-12	-2	-4	4	.	.
Cc1coc(NC(=O)CSc2nc(-c3ccncc3)cc(C(F)(F)F)c2C#N)n1	-110	66*	-2	-2	-5	1	45*	28*
COc1ccc(Cl)cc1NC(=O)c1cc(-c2cc(C)ccc2O)n[nH]1	13	2	-1	-9	-10	-1	.	.
Cc1ccc(-n2cnc3sc(C)c(C)c3c2=O)cc1	32	37*	-11	0	1	12	-14	1
Cc1ccc(S(=O)(=O)CCSc2nc(C)cc(C(F)(F)F)c2C#N)cc1	-21	72*	-2	6	10	-1	22	16
Cc1ccccc1NC(=O)c1c(C)[nH]c(=S)c(C#N)c1-c1ccc(Cl)cc1	12	50*	-1	1	10	-7	5	8
O=C(NNc1ccccc1[N+](=O)[O-])Nc1ccc(F)cc1F	25	-22	-4	0	6	-4	.	.
COC(=O)c1cc(C(=O)Nc2nc3ccccc3[nH]2)cc([N+](=O)[O-])c1	-4	-1	9	4	2	0	.	.
